# Test results: ChEMBL document CHEMBL1828544, “Structural modification of honokiol, a biphenyl occurring in Magnolia officinalis: the evaluation of honokiol analogues as inhibitors of angiogenesis and for their cytotoxicity and structure-activity relationship” (J Med Chem, 2011)
# The source made the active and inactive calls. No cut-off for these calls is given here.
# Key:
# HUVEC = experiment: Antiproliferative activity against human HUVEC cells after 24 hrs by MTT assay; type: functional, cell-based
# Procedure, shortened: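 Primary HUVECs grown on gelatin in M-199 with 20% FBS, 10 ng/mL bFGF, 2 ng/mL VEGF, 5% CO2, 37 °C. Cells (5 × 10^3/well) exposed to a range of compound concentrations for 24 h. MTT added for 3 h, formazan dissolved in DMSO, absorbance read at 570 nm. IC50 from percentage growth versus untreated control.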
# A549 = experiment: Antiproliferative activity against human A549 cells after 24 hrs by MTT assay; type: functional, cell-based; conditions: A549, 24 h
# Procedure, shortened: (§1)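 Cells (5 × 10^3/well) kept at 37 °C, 5% CO2 and treated with varied compound concentrations for 24 h. MTT given for a further 3 h, precipitate dissolved in DMSO, absorbance taken at 570 nm. IC50 calculated from percentage growth relative to untreated control.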
# HepG2 = experiment: Antiproliferative activity against human HepG2 cells after 24 hrs by MTT assay; type: functional, cell-based; conditions: HepG2, 24 h; procedure, shortened: as §1
# [1] = Antiproliferative activity against mouse LL/2 cells after 24 hrs by MTT assay; type: functional, cell-based; conditions: Lewis lung carcinoma; procedure, shortened: as §1
# Danio rerio [2] = species on record: Danio rerio; experiment: Antiangiogenic activity in fli-1:enhanced GFP expressing transgenic zebrafish embryo assessed as inhibition of neovacularisation at 40 uM after 24 hrs relative to control; type: functional
# Procedure, shortened: (§2)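 fli-1:EGFP transgenic zebrafish embryos sorted at about 6 hpf (6 per well), exposed in embryo water to compound at 5–40 μM for 24 h. Then anesthetized with 0.05% 2-phenoxyethanol, photographed and quantified.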
# Danio rerio [3] = species on record: Danio rerio; experiment: Antiangiogenic activity in fli-1:enhanced GFP expressing transgenic zebrafish embryo assessed as inhibition of neovacularisation at 5 uM after 24 hrs relative to control; type: functional; procedure, shortened: as §2
# Danio rerio [4] = species on record: Danio rerio; experiment: Antiangiogenic activity in fli-1:enhanced GFP expressing transgenic zebrafish embryo assessed as inhibition of neovacularisation at 10 uM after 24 hrs relative to control; type: functional; procedure, shortened: as §2
# Danio rerio [5] = species on record: Danio rerio; experiment: Antiangiogenic activity in fli-1:enhanced GFP expressing transgenic zebrafish embryo assessed as inhibition of neovacularisation at 20 uM after 24 hrs relative to control; type: functional; procedure, shortened: as §2
IC50 (A549) [µM],IC50 (HepG2) [µM],Structure (SMILES),IC50 (HUVEC) [µM],IC50 [1] [µM],inhibition (INH) (Danio rerio [2]) [%],inhibition (Danio rerio [3]),inhibition (Danio rerio [4]),inhibition (INH) (Danio rerio [5]) [%],inhibition (INH) (Danio rerio [4]) [%],inhibition (INH) (Danio rerio [3]) [%]
> 100,> 100,C=CCc1cc(-c2cccc(OC)c2)ccc1O,> 100,> 100,–,–,–,–,–,–
> 100,> 100,C=CCc1cc(-c2ccc(OC)cc2)ccc1OC,> 100,> 100,–,–,–,–,–,–
64,56,C=CC(C)(C)c1cc(-c2cccc([N+](=O)[O-])c2)ccc1O,77,45.1,<25,inactive,inactive,<25,–,–
75.6,69.2,C=CCc1cc(-c2ccc(OC)cc2)cc(CC=C)c1O,> 100,60.3,<25,inactive,–,<25,<25,–
> 100,91,C=CC(C)(C)c1cc(-c2ccc(OC)cc2)ccc1O,> 100,> 100,–,–,–,–,–,–
> 100,89,C=CCc1cc(-c2ccc(C(F)(F)F)cc2)ccc1OC,> 100,78.8,–,–,–,–,–,–
> 123,> 123,C=CCc1cc(CO)c(O)c(-c2cc(CO)c(O)c(CC=C)c2)c1,> 100,> 123,–,–,–,–,–,–
80,80.5,C=CCc1cc(-c2cccc([N+](=O)[O-])c2)cc(CC=C)c1O,> 100,56.5,<25,inactive,–,<25,<25,–
> 135,> 135,C=CCc1cc(CO)c(O)c(-c2ccc(O)c(CC=C)c2)c1,> 100,> 135,–,–,–,–,–,–
> 100,> 100,C=CCOc1ccc(-c2cccc([N+](=O)[O-])c2)cc1CC=C,> 100,> 100,–,–,–,–,–,–
53.2,63.5,C=CCc1ccc(OC(C)C)c(-c2ccc(O)c(CC=C)c2)c1,65.5,48.4,<25,–,–,<25,<25,<25
> 100,> 100,C=CCc1cc(-c2ccc(F)cc2)ccc1O,> 100,> 100,–,–,–,–,–,–
> 100,> 100,C=CCc1cc(-c2cccc([N+](=O)[O-])c2)ccc1O,> 100,> 100,–,–,–,–,–,–
> 91.3,68.9,C=CCc1ccc(OCC(=O)OCC)c(-c2ccc(OCC(=O)OCC)c(CC=C)c2)c1,> 100,> 91.3,–,–,–,–,–,–
> 100,> 100,C=CCc1cc(-c2ccccc2)ccc1O,> 100,> 100,–,–,–,–,–,–
76,60.3,C=CCc1cc(-c2ccc(C(F)(F)F)cc2)ccc1O,74,74.8,<25,inactive,–,<25,<25,–
95.4,> 100,C=CCc1ccc(OC)c(-c2ccc(OC)cc2)c1,> 100,71.1,–,–,–,–,–,–
> 124,> 124,C=CCc1ccc(OCC)c(-c2ccc(OCC)c(CC=C)c2)c1,> 100,> 124,–,–,–,–,–,–
> 114,> 114,C=CCc1ccc(OCCC)c(-c2ccc(OCCC)c(CC=C)c2)c1,> 100,> 114,–,–,–,–,–,–

IC50 (A549) [µM],IC50 (HepG2) [µM],Structure (SMILES),IC50 (HUVEC) [µM],IC50 [1] [µM],inhibition (INH) (Danio rerio [2]) [%],inhibition (Danio rerio [3]),inhibition (Danio rerio [4]),inhibition (INH) (Danio rerio [5]) [%],inhibition (INH) (Danio rerio [4]) [%],inhibition (INH) (Danio rerio [3]) [%]
73,58.3,C=CCc1cc(-c2cccc(C(F)(F)F)c2)ccc1O,76,65.9,–,–,–,–,–,–
> 100,62.3,C=CCc1ccc(O)c(-c2cccc([N+](=O)[O-])c2)c1,79.1,61.4,–,inactive,–,<25,<25,–
42.7,48.4,C=CCc1ccc(O)c(-c2ccc(OC(C)C)c(CC=C)c2)c1,70.5,49.1,–,inactive,–,<25,<25,–
–,57.5,C=CCc1ccc(OC)c(-c2ccc(O)c(CC=C)c2)c1,61.8,108,–,–,–,–,–,–
–,> 136,C=CCc1ccc(OC)c(-c2ccc(OC)c(CC=C)c2)c1,> 100,> 136,–,–,–,–,–,–
> 100,> 100,C=CCc1cc(-c2cc(F)cc(F)c2)ccc1O,80,78.2,<25,–,–,<25,<25,<25
> 100,> 100,C=CCc1cc(-c2ccc(OC)c(OC)c2)ccc1O,> 100,> 100,–,–,–,–,–,–
> 100,> 100,C=CCc1cc(-c2ccc(OC)cc2OC)ccc1O,> 100,> 100,–,–,–,–,–,–
> 85.8,> 85.2,C=CCc1cc(C=O)c(OCC(=O)OCC)c(-c2ccc(OCC(=O)OCC)c(CC=C)c2)c1,86.9,26.1,–,–,–,–,–,–
> 114,> 114,C=CCc1ccc(OC(C)C)c(-c2ccc(OC(C)C)c(CC=C)c2)c1,> 100,> 114,–,–,–,–,–,–
76.2,89,C=CCc1ccc(O)c(-c2ccc(O)cc2)c1,64.3,> 100,–,inactive,–,<25,<25,–
42.6,53.9,C=CCc1cc(C=O)c(OC)c(-c2ccc(OC)c(CC=C)c2)c1,39.1,40.8,<25,–,–,<25,<25,<25
> 100,60.1,C=CCc1cc(-c2cccc(NC(C)=O)c2)ccc1OC,> 100,65.1,–,–,–,–,–,–
> 100,> 100,C=CCc1cc(-c2cccc([N+](=O)[O-])c2)ccc1OC,> 100,> 100,–,–,–,–,–,–
66,> 100,C=CCc1cc(-c2cccc(SC)c2)ccc1O,> 100,> 100,–,–,–,–,–,–
39,28.5,C=CCc1cc(C=O)c(OCC)c(-c2ccc(OCC)c(CC=C)c2)c1,37.9,31.9,<25,inactive,–,<25,<25,–
> 100,> 100,C=CCOc1ccc(-c2ccc(OC)cc2)cc1CC=C,> 100,> 100,–,–,–,–,–,–
> 100,> 100,C=CCc1cc(-c2ccc(OC)cc2)ccc1O,> 100,> 100,–,–,–,–,–,–
59.7,52.4,C=CCc1cc(-c2ccccc2C(F)(F)F)ccc1O,82,60.3,<25,inactive,–,<25,<25,–

Structure (SMILES),IC50 (A549) [µM],IC50 (HepG2) [µM],IC50 (HUVEC) [µM],IC50 [1] [µM],inhibition (INH) (Danio rerio [2]) [%],inhibition (Danio rerio [3]),inhibition (Danio rerio [4]),inhibition (INH) (Danio rerio [5]) [%],inhibition (INH) (Danio rerio [4]) [%],inhibition (INH) (Danio rerio [3]) [%]
C=CCc1ccc(O)c(-c2ccc(OCC)c(CC=C)c2)c1,51,73.8,67.1,61.6,–,–,–,–,–,–
C=CCc1ccc(OC)c(-c2cccc([N+](=O)[O-])c2)c1,> 100,> 100,> 100,89.4,–,–,–,–,–,–
C=CCc1ccc(OCC)c(-c2ccc(O)c(CC=C)c2)c1,81.6,71.5,68.2,67.6,–,–,–,–,–,–
C=CCc1ccc(OCCC)c(-c2ccc(O)c(CC=C)c2)c1,53.8,49.9,73.3,45.8,<25,inactive,–,<25,<25,–
C=CCc1ccc(O)c(-c2ccc(OCCC)c(CC=C)c2)c1,82.4,> 130,89.3,64.8,–,–,–,–,–,–
